SENP7 block = SENP7 protease inhibition. recombinant SENP7, Z-RLRGG-aminoluciferin luminescence, 40 min. inhibition, % at 5 µM. hit rate 1.5% among 330,000;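 active means inhibition above about 50% at the single test dose, limit read from the data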;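 further: plate controls were DMSO with enzyme for no effect and no enzyme buffer wells for full effect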
Target sequence (Q9BQF6 706-1050 limits assumed): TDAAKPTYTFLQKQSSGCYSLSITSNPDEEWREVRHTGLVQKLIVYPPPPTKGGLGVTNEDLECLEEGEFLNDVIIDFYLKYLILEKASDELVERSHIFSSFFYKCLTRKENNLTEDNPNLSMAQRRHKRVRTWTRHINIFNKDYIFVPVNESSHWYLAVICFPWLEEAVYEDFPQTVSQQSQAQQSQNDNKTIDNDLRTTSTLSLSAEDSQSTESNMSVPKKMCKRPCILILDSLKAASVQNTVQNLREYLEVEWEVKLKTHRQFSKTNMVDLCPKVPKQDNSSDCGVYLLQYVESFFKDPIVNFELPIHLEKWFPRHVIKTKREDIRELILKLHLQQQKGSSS
SENP6 inh = inhibitors of human SENP6 protease. Recombinant SENP6 catalytic domain, aminoluciferin luminescence. inhibition, % at 10 µM. hit rate 1.8% among 330,000. AID 2599;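 active means inhibition above about 50% at the single tested dose, limit read from the data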;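 further: plate controls were DMSO wells with enzyme for no effect and DMSO wells lacking enzyme for full effect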
SENP8 block-1 = blocks human SENP8 cleavage of Nedd8 substrate; recombinant SENP8, Nedd8 substrate fluorescence; AID 602440; hit rate 0.64% among 360,000; Q96LD8; inhibition, % at 20 µM; in the data active means inhibition mostly above about 40%, no sharp cut-off; inactive means mostly below about 27%
Platelet DG rel = platelet dense granule release activity; human platelet-rich plasma, SFLLRN dense granule ATP release, luminescence; inhibition, %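 (compounds screened at 7.5 µM in platelet-rich plasma)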; hit rate 0.22% among 300,000; AID 1663;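 active means mean replicate score, as percent of positive control, at or above 50; inconclusive means mean below 50 but at least one replicate at or above 50; inactive means mean and every replicate below 50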
SENP8 block-2 = blocks the human protease SENP8. Q96LD8. purified SENP8, Z-RLRGG-aminoluciferin cleavage, luminescence. inhibition, % at 10 µM. hit rate 1.2% among 330,000; in the data active means inhibition above about 50%
SENP1 inh = inhibitors of human SENP1 SUMO protease catalytic domain | Q9P0U3 | recombinant SENP1 catalytic domain, CyPet-SUMO1-YPet FRET cleavage | inhibition, % at 10 µM | hit rate 0.21% among 360,000 | AID 624204;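 active means inhibition at least 30% at 10 µM, raw YFP signal under a set limit, fluorescence ratio 0.5 to 1.5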;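 further: 0% = enzyme with DMSO and 100% = no enzyme wells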
Target sequence (Q9P0U3 419-644 limits assumed): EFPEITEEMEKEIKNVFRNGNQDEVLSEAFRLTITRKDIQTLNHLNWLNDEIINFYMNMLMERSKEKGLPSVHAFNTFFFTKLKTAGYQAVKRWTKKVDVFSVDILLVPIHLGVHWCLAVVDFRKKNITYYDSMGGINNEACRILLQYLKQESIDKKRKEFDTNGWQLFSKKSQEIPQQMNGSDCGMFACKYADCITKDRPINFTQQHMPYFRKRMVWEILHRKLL
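system = hSENP1 catalytic domain, recombinant | reagent = SFCypet-SUMO1-SFYpet substrate at 25 nM | doses = one dose per compound, 10 µM, 0.5% DMSO | incubation = enzyme reaction for 50 min at room temperature, dark | measured by = FRET, CFP and YFP emission | controls = no-enzyme low, enzyme-DMSO high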
SENP8 conf = confirmation of human SENP8 protease inhibitors | hit rate 40% among 6,200 | shares compounds with SENP7 block | Recombinant SENP8, Z-RLRGG-aminoluciferin luminescence, 60 min | inhibition, % at 12.5 µM;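 active means mean inhibition across replicates above about 50%, limit read from the data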
SENP6 confirm = confirmation of human SENP6 protease inhibitors; hit rate 58% among 6,200; inhibition, % at 12.5 µM; AID 488915; recombinant SENP6, Z-RLRGG-aminoluciferin luminescence; shares compounds with SENP7 block
SENP7 conf = confirmation of human SENP7 protease inhibitors; shares compounds with SENP7 block; recombinant SENP7, Z-RLRGG-aminoluciferin luminescence, 40 min; inhibition, % at 12.5 µM; hit rate 69% among 6,200; AID 488917
Casp3 SENP sel = inhibits human caspase-3 in SENP selectivity test; AID 488918; purified caspase-3, Z-DEVD-aminoluciferin luminescence, 60 min; shares compounds with SENP7 block; hit rate 60% among 6,200; inhibition, % at 12.5 µM;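 active means mean inhibition above about 50%, limit read from the data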;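 further: plate controls were enzyme with DMSO for no effect and wells without caspase-3 for full effect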
Target sequence (P42574 28-227 limits assumed): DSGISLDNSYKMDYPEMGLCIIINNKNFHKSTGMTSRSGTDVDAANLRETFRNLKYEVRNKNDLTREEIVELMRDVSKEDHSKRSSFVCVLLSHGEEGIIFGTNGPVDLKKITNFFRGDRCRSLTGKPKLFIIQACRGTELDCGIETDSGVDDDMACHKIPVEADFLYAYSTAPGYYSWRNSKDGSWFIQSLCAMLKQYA
SENP luc ctr = counter-screen for SENP inhibitors: luminescence interference | AID 488919 | hit rate 39% among 6,200 | shares compounds with SENP7 block | Pre-incubated SENP8/Z-RLRGG-aminoluciferin, luciferase luminescence interference | inhibition, % at 12.5 µM;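 active means mean inhibition above about 50% when retested at one dose, limit read from the data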;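 further: plate controls were DMSO wells with completed reaction for no effect and substrate without enzyme for full effect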
Active calls of the source: *; i = inactive; ? = inconclusive; / = not tested or not shown; ! = not active in a repeat. A selection: hits, their analogues and other compounds. The true share with any hit is near 2.6%.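 How the source made its calls, unless noted: active means mean inhibition above about 50% in the one-dose retest (limit read from the data); inactive means the rest.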

SMILES | SENP7 block | SENP6 inh | SENP8 block-1 | Platelet DG rel | SENP8 block-2 | SENP1 inh | SENP8 conf | SENP6 confirm | SENP7 conf | Casp3 SENP sel | SENP luc ctr
Cn1cccc1-c1nc2ccc([N+](=O)[O-])cc2[nH]1 | 57.5* | 61.9* | -10.2 | 5.0 | 46.0 | 9.1 | 51.3* | 51.7* | 84.8* | 61.6* | 61.7*
CCOc1ccc(OCC)c(NC(=O)CSCCc2ccccn2)c1 | 8.8 | 82.3* | 25.7 | -0.9 | 2.3 | 2.2 | 10.7 | 5.7 | -3.0 | -5.8 | -6.0
O=C(Nc1nc2ccccc2s1)c1ccc(F)cc1 | 93.3* | 88.2* | -43.4 | 7.1 | 84.6* | 2.0 | 2.5 | 87.3* | 99.9* | 86.3* | 47.6
O=C1C(c2ccnc3ccccc23)=C(O)c2ccccc21 | 96.9* | 64.4* | 61.8* | 19.5 | 38.9 | 16.2 | 85.7* | 86.4* | 96.7* | 94.3* | 87.8*
CCOc1cc(C(=S)N2CCCC2)ccc1OCc1ccccc1 | 4.6 | 0.1 | 23.7 | -2.9 | 1.4 | 0.8 | / | / | / | / | /
CN1CCC(N2CCN(C3CN(Cc4cn(Cc5cccc(C(F)(F)F)c5)nn4)S(=O)(=O)C3)CC2)CC1 (stereo not given) | / | / | 21.2 | / | / | -2.1 | / | / | / | / | /
Cc1cc(N(C)C)ccc1N=Nc1ccc(N)cc1 | 26.5 | 45.9 | 35.0 | 4.1 | 33.7 | 22.4 | / | / | / | / | /
C=CCn1c(/N=C/c2ccc(OC)cc2)nc2ccccc21 | -6.3 | 34.5 | 23.7 | -1.0 | -3.7 | 0.5 | / | / | / | / | /
CCC(C)(C)NC(=O)CN(C(=O)CCC(=O)Nc1nccs1)c1cccc(C)c1C | 1.7 | -6.5 | 13.4 | -3.1 | -8.6 | -0.1 | / | / | / | / | /
COC(=O)[C@]12CCCCC=C1N(CCc1ccc(OC)c(OC)c1)C(=O)[C@H](CC(=O)NCc1cccs1)C2 | / | / | 18.6 | / | / | 0.7 | / | / | / | / | /
Oc1ccc(/C=N/Nc2cc(N3CCCC3)nc(N3CCCC3)n2)cc1 | 77.6* | 48.9 | 3.6 | -13.7 | 35.7 | -9.0 | 10.6 | 61.0* | 78.8* | 10.0 | 6.9
O=c1c2ccccc2cnn1CCOc1cccc(Br)c1 | 58.5* | 73.9* | 8.4 | -6.1 | 59.8* | 4.0 | 55.0* | 67.9* | 86.3* | 58.0* | 6.4
CC(=O)Nc1ccnn1C1CCN(C(=O)c2cccc(C)c2C)CC1 | -2.5 | -17.8 | 3.9 | -6.5 | -9.3 | 1.4 | / | / | / | / | /
Cc1ccc(CCNC(=O)c2cc(-c3ccncc3)nc3ccc(S(=O)(=O)N4CCOCC4)cc23)cc1 | -1.9 | 2.8 | 5.7 | 1.3 | 0.4 | 1.3 | / | / | / | / | /
Nc1ccccc1-c1nc2ccccc2s1 | 59.1* | 76.1* | -436.7 | 3.9 | 54.2* | -115.3 | 60.9* | 83.0* | 96.5* | 55.3* | 44.0
CCOC1=C2[C@H](c3cccs3)N(S(=O)(=O)c3ccc(C)cc3)C[C@H]2n2c(=O)n(-c3ccccc3)c(=O)n2C1 | / | / | 1.6 | / | / | -16.5 | / | / | / | / | /
COc1cc2c(C#N)c(N3CCCC3)nc(N)c2c(N)n1 | 72.9*! | 94.8* | i | -2.4 | 88.2* | -28.6 | 44.5 | 62.4* | 37.4 | 7.2 | -1.9
Fc1c(F)c(F)c(CSc2nc3ccccc3[nH]2)c(F)c1F | 4.4 | -2.0 | 26.3 | -4.6 | -4.8 | 1.2 | / | / | / | / | /
CCCc1cc(C(=O)Nc2cccc(C(C)=O)c2)no1 | -0.3 | -5.8 | 9.8 | 1.8 | 0.5 | 1.5 | / | / | / | / | /
O=c1oc(-c2ccco2)nc2sc3c(c12)CCCC3 | -10.5 | 72.0* | -173.3 | -3.9 | 42.4 | -91.3 | 65.7* | 54.1* | 51.9* | 26.7 | 29.4
Oc1ccccc1C=NNc1nc2ccccc2s1 | / | / | -124.5 | / | / | -49.8 | / | / | / | / | /
O=C(Nc1nc2c(s1)C(=O)CCC2)c1ccccc1 | 97.0* | 97.5* | -28.8 | -9.7 | 95.1* | 1.1 | 96.7* | 97.5* | 101.1* | 97.2* | 95.7*
COc1ccccc1C(=O)Nc1nnc(-c2ccc(F)cc2)s1 | 33.4 | 30.5 | -135.4 | 5.8 | 23.3 | -0.7 | / | / | / | / | /
Nc1ccc(Br)c2cccnc12 | 62.3* | 85.4* | 35.3 | -7.1 | 74.7* | -23.9 | 26.7 | 63.0* | 32.9 | 2.5 | -2.7
CN1CCc2nc(SCC(=O)Nc3cccc(F)c3)c(C#N)c(-c3cccs3)c2C1 | 59.5* | 77.0* | 34.2 | 9.6 | 57.1* | 12.0 | 1.4 | 0.2 | -4.0 | -2.1 | -7.7
SMILES | SENP7 block | SENP6 inh | SENP8 block-1 | Platelet DG rel | SENP8 block-2 | SENP1 inh | SENP8 conf | SENP6 confirm | SENP7 conf | Casp3 SENP sel | SENP luc ctr
CC(=O)Oc1ccc(C(=O)NCCc2ccccc2)cc1 | 36.4 | 33.8 | 0.1 | 4.0 | 10.2 | 2.1 | / | / | / | / | /
Cc1ccc(N2C(=O)[C@@H]3[C@H](C2=O)C2CCCN2[C@@H]3C(=O)c2ccccc2)cc1 (stereo not given in full) | -1.1 | -14.8 | 11.1 | 0.5 | -6.9 | 76.5 | / | / | / | / | /
Nc1ccc(-c2nc3ccccc3o2)cc1 | 67.0* | 60.5* | -290.4 | 11.6 | 55.2* | 19.8 | 70.1* | 65.4* | 89.7* | 70.1* | 70.7*
COc1ncccc1-c1nnn(-c2ccccc2)n1 | 87.4* | 84.1* | 10.9 | 6.7 | 81.3* | 1.6 | 85.4* | 88.0* | 98.4* | 91.0* | 83.5*
Cn1cc(Cl)c(C(=O)Nc2nc3ccc(Cl)cc3s2)n1 | 95.1* | 68.2* | -18.3 | 7.6 | 48.4 | 0.7 | 27.6 | 43.7 | 67.4* | 55.0* | 7.6
CCOC(=O)c1c(C)[n+]([O-])c2ccc3c(non3O)c12 | -3.5 | -6.4 | 5.3 | 1.6 | -10.3 | 3.3 | / | / | / | / | /
C(=C\c1ccc2ccccc2n1)/c1ccccc1 | 97.9* | 98.2* | -409.7 | 45.0 | 97.6* | 0.8 | 99.3* | 100.7* | 103.9* | 98.6* | 97.2*
Cc1ccc(-c2nc3ccccc3c(=O)o2)cc1 | 44.9 | 54.5* | -15.5 | -1.2 | 6.6 | 5.2 | 38.8 | 31.7 | 47.1 | 22.2 | 33.0
O=C(CSCc1c(F)cccc1Cl)NCc1ccco1 | 7.3 | -2.7 | 14.3 | 3.8 | 0.2 | -0.6 | / | / | / | / | /
O=C(O)c1ccc(N/N=C/c2cccc(C(F)(F)F)c2)cc1 | 46.3 | 73.6* | -54.6 | -2.7 | 66.4* | 0.6 | 79.7* | 70.3* | 94.7* | 25.2 | 90.4*
CCC1CCCCN1CCCNC(=O)Cn1ncc2c(C)n(Cc3ccccc3Cl)c(C)c2c1=O (stereo not given) | -6.0 | 12.8 | -6.3 | -0.7 | 3.8 | -18.2 | / | / | / | / | /

High-throughput results from PubChem BioAssay.
